Results: ChEMBL document CHEMBL5653631, “A Potent and Selective ULK1 Inhibitor Suppresses Autophagy and Sensitizes Cancer Cells to Nutrient Stress” (iScience, 2018)
Blank lines part the entries; values can stand above or below the molecule they belong to.

Legend:
[1] = target: STE20-like serine/threonine-protein kinase (Homo sapiens) (UniProt Q9H2G2); assay: Inhibition of human recombinant SLK at 500 nM related to control ULK1
[2] = target: T1, Serine/threonine-protein kinase BRSK2 (Homo sapiens) (UniProt Q8IWQ3); assay: Inhibition of human recombinant BRSK2 at 15 nM in presence of ATP by radiometric assay relative to control
T1 sequence (whole entry): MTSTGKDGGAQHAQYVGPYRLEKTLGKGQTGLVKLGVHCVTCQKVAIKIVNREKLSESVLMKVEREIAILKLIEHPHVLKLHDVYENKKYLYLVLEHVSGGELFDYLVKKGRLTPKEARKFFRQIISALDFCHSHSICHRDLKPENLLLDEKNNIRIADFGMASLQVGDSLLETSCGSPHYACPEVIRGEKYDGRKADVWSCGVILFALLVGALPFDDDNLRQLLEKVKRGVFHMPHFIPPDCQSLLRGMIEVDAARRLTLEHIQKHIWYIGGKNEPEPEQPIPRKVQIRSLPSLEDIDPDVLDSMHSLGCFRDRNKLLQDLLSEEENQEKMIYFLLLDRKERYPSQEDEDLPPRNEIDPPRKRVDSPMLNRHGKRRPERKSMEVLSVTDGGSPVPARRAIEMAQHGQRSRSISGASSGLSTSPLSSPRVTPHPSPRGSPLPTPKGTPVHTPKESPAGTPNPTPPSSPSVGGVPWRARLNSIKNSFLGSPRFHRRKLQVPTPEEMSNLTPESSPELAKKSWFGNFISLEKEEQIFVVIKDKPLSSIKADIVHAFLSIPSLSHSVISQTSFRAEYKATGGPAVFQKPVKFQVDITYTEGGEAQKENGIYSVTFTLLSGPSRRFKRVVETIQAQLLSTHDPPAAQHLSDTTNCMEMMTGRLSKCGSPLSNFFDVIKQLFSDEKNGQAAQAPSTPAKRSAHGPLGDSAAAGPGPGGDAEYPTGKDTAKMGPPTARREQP
Method in brief: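 Recombinant human kinase panel (327 kinases) run as radiometric activity assays, each kinase in duplicate at one compound concentration. Activity remaining expressed relative to vehicle control; percent inhibition taken as 100% minus % activity remaining.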

[3] = target: Serine/threonine-protein kinase 32C (Homo sapiens) (UniProt Q86UX6); assay: Inhibition of human recombinant YANK3 at 15 nM related to control ULK1
Serine/threonine-protein kinase 32C (Homo sapiens), sequence (Q86UX6 whole entry): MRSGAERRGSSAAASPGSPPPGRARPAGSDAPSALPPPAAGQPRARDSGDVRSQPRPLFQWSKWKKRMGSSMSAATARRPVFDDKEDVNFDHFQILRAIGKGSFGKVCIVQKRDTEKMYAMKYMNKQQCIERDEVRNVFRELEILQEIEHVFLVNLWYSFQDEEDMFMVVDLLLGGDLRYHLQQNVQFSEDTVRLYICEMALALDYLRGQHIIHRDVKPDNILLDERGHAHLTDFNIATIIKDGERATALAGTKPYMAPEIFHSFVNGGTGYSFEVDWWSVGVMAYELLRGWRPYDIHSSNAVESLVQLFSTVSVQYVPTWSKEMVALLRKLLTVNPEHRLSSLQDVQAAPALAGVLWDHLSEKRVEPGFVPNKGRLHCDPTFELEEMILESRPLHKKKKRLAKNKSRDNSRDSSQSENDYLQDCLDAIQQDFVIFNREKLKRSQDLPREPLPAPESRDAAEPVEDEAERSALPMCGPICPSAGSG

[4] = target: T2, Serine/threonine-protein kinase PLK4 (Homo sapiens) (UniProt O00444); assay: Inhibition of human recombinant PLK4 at 15 nM in presence of ATP by radiometric assay relative to control
T2 sequence (whole entry): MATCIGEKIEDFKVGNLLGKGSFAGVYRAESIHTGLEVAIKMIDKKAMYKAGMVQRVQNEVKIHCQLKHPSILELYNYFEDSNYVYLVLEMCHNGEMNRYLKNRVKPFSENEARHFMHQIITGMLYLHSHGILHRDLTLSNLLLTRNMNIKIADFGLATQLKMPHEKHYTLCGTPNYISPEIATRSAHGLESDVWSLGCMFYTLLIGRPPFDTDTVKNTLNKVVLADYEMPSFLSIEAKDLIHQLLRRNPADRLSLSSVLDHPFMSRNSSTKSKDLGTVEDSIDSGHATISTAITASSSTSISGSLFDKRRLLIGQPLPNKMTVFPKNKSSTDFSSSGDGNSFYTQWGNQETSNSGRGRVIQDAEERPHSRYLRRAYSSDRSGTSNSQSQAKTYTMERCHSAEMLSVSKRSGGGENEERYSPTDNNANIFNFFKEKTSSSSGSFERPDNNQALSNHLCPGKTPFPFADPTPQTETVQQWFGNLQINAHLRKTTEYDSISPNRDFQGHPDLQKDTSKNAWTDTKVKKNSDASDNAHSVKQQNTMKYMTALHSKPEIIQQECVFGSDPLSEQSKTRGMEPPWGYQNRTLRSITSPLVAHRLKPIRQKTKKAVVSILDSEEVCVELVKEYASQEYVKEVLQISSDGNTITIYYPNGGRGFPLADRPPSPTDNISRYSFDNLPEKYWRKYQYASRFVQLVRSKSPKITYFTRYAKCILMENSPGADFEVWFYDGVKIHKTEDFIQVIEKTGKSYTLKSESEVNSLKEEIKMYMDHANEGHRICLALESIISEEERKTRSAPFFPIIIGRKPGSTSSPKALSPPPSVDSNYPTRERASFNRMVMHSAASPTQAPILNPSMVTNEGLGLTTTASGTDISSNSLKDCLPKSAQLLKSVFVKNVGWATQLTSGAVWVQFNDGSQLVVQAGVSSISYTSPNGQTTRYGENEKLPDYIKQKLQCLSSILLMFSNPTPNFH

[5] = target: Epithelial discoidin domain-containing receptor 1 (Homo sapiens) (UniProt Q08345); assay: Inhibition of human recombinant DDR1 at 15 nM in presence of ATP by radiometric assay relative to control
Epithelial discoidin domain-containing receptor 1 (Homo sapiens), sequence (Q08345 whole entry, the tested form may be a part): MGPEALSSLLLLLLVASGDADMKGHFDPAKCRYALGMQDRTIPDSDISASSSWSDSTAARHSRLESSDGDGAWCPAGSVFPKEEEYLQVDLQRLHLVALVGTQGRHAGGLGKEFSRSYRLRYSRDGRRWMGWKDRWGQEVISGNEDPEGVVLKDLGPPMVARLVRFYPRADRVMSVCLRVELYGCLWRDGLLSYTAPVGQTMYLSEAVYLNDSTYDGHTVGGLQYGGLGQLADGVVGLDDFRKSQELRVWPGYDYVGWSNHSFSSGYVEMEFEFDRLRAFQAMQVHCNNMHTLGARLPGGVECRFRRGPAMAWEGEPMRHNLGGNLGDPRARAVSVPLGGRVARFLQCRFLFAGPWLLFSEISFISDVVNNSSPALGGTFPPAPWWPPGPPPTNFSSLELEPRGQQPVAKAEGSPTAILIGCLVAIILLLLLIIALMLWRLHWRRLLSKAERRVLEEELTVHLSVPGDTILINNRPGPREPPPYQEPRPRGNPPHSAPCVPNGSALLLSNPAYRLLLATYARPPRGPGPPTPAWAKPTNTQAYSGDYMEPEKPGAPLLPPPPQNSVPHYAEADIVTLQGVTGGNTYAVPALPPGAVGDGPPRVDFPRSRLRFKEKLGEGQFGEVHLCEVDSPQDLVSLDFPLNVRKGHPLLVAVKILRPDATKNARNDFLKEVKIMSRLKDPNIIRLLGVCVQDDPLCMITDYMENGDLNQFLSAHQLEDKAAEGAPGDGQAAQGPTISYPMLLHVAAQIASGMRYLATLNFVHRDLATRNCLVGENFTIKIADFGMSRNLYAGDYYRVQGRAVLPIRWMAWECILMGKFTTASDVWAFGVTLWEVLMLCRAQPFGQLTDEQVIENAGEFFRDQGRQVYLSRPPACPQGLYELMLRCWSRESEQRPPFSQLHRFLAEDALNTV

[6] = target: T3, Tribbles homolog 2 (Homo sapiens) (UniProt Q92519); assay: Inhibition of human recombinant Trb2 at 15 nM related to control ULK1
T3 sequence (whole entry): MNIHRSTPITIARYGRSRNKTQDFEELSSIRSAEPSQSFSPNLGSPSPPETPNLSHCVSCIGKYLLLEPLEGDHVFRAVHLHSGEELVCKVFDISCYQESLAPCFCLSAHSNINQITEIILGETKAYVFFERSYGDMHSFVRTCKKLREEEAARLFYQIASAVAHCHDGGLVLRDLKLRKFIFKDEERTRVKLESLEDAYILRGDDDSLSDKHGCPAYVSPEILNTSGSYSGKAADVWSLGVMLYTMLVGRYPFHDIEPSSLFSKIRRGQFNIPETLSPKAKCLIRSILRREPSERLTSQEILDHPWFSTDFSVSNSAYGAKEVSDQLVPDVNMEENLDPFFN

[7] = target: Ephrin type-A receptor 2 (Homo sapiens) (UniProt P29317); assay: Inhibition of human recombinant EphA2 at 40 nM related to control ULK1
Ephrin type-A receptor 2 (Homo sapiens), sequence (P29317 whole entry): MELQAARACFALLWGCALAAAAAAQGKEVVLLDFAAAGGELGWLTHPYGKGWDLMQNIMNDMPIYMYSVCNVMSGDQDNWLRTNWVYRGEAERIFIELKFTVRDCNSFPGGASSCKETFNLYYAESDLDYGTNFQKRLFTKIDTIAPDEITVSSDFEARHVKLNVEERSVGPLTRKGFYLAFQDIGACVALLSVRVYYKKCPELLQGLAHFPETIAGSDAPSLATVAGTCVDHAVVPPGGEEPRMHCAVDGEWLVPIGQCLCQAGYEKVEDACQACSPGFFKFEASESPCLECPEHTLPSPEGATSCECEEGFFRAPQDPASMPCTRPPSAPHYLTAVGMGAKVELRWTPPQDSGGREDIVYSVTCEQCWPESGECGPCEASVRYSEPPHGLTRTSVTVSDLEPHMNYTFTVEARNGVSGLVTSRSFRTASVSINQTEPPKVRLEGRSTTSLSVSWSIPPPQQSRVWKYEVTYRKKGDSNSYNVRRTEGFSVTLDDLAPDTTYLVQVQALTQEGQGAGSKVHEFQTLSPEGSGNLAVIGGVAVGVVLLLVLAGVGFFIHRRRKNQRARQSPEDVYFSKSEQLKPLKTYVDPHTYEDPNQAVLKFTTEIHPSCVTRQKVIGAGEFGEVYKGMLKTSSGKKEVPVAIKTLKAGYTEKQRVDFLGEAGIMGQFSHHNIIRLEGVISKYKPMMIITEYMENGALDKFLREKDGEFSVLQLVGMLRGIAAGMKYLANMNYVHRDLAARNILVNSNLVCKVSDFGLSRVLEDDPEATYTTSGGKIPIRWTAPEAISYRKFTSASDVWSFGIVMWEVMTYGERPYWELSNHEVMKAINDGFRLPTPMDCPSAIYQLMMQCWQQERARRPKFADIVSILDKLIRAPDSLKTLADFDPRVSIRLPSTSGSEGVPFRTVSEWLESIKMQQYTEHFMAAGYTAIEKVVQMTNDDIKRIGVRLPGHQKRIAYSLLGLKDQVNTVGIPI

[8] = target: Serine/threonine-protein kinase SIK1 (Homo sapiens) (UniProt P57059); assay: Inhibition of human recombinant SIK at 40 nM related to control ULK1
Serine/threonine-protein kinase SIK1 (Homo sapiens), sequence (P57059 whole entry): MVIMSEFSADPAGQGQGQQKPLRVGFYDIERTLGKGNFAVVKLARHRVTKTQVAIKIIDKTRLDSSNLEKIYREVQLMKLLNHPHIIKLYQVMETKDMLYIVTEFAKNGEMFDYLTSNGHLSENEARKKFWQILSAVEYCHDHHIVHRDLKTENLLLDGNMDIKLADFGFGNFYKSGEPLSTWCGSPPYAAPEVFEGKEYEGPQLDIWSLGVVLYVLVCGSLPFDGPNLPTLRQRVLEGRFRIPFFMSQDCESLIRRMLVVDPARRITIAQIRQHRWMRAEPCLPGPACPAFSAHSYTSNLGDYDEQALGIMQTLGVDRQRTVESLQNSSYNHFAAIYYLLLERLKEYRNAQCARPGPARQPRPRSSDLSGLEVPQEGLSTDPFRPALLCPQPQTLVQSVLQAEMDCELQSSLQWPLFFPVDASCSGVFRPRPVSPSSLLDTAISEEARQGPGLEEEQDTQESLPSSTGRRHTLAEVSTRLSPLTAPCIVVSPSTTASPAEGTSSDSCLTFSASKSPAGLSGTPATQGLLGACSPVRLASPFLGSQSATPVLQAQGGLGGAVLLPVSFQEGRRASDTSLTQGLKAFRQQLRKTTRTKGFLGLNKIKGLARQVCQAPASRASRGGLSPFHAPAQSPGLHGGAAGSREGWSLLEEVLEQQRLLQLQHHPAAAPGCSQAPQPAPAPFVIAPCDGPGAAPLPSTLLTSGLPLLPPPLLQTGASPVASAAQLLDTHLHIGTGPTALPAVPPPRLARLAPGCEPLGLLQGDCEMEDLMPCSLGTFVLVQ

[9] = target: T4, cAMP-dependent protein kinase catalytic subunit PRKX (Homo sapiens) (UniProt P51817); assay: Inhibition of human recombinant PRKX at 40 nM related to control ULK1
T4 sequence (whole entry): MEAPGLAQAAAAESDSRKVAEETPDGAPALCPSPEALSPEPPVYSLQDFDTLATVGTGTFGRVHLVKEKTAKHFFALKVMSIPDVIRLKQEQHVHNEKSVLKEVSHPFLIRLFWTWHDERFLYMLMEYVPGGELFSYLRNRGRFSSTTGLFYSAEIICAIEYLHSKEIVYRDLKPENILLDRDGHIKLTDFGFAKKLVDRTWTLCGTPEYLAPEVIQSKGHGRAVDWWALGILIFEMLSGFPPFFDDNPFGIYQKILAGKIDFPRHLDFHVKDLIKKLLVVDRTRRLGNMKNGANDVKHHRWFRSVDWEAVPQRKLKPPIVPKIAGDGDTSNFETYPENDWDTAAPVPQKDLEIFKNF

STE20-like serine/threonine-protein kinase (Homo sapiens), sequence (Q9H2G2 whole entry, looked up): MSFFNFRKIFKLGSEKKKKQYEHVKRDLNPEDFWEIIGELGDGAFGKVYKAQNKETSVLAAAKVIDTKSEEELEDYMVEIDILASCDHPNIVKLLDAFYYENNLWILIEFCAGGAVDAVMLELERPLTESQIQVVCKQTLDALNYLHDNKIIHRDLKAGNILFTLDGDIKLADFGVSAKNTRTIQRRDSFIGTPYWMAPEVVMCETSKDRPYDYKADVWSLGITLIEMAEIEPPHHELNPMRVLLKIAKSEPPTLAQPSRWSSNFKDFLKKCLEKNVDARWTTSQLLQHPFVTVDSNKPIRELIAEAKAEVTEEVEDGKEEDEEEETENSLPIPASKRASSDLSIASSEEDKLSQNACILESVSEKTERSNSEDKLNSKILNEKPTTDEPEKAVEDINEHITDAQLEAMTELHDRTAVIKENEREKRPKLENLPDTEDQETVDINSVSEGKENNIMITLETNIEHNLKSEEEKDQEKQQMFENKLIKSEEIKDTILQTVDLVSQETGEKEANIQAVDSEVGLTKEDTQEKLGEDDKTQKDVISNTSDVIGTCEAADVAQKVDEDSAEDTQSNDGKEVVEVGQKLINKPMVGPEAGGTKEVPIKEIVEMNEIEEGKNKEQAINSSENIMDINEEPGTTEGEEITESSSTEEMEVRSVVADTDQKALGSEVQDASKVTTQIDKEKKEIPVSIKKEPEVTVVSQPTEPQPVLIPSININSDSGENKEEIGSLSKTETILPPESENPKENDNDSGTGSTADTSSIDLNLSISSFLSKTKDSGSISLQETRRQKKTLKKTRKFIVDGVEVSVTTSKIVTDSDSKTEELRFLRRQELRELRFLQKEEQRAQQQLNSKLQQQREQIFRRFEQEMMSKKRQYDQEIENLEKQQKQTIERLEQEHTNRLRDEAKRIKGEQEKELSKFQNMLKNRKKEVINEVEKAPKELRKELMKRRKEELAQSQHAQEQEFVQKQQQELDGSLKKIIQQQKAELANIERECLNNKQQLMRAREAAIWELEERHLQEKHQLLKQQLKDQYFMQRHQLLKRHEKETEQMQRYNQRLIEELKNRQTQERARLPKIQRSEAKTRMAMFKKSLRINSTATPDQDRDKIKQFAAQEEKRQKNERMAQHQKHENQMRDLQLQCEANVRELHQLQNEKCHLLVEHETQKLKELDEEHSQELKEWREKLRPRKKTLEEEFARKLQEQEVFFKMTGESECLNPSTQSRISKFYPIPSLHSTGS

fold change (FC) [1]: 0.2
Structure (SMILES): CNC(=O)c1ccccc1Oc1nc(Nc2cc(OC)c(OC)c(OC)c2)ncc1Br

inhibition [2]: 25%
fold change (FC) [3]: 0.03
inhibition [4]: 31%
inhibition [5]: 78%
fold change (FC) [6]: 0.41
Structure (SMILES): CC(C)[C@H](NC(=O)c1cc(-c2cnn3cc(-c4ccc(OCCN5CCCCC5)cc4)cnc23)cs1)C(F)(F)F

fold change (FC) [7]: 0.03
fold change (FC) [8]: 0.27
fold change (FC) [9]: 0.27
Structure (SMILES): O=C(N[C@@H](C1CC1)C(F)(F)F)c1cc(-c2cnn3cc(-c4ccc(F)cc4)cnc23)cs1
